According to ChEMBL document CHEMBL3045565, “Microwave synthesis, characterization and bio-efficacy evaluation of novel chalcone based 6-carbethoxy-2-cyclohexen-1-one and 2H-indazol-3-ol derivatives” (Eur J Med Chem, 2013):
In brackets after ≈: the same amount, converted by molar mass.

Experiments:
Format in all cases: functional
[1] = system: Radical scavenging activity; assay: Antioxidant activity assessed as DPPH free radical scavenging activity at 0.8 ug/mL after 20 min by UV-Vis spectrophotometric analysis
Method in brief: (§1)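 DPPH radical scavenging: samples held at room temperature for 20 min in the dark, then absorbance read at 517 nm. Control was DMSO without compound; methanol used for baseline correction. Percent scavenging calculated from absorbance relative to control.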

[2] = system: Radical scavenging activity; assay: Antioxidant activity assessed as DPPH free radical scavenging activity at 0.4 ug/mL after 20 min by UV-Vis spectrophotometric analysis; method in brief: as §1
[3] = system: Radical scavenging activity; assay: Antioxidant activity assessed as DPPH free radical scavenging activity at 0.2 ug/mL after 20 min by UV-Vis spectrophotometric analysis; method in brief: as §1
[4] = system: Radical scavenging activity; assay: Antioxidant activity assessed as DPPH free radical scavenging activity at 0.1 ug/mL after 20 min by UV-Vis spectrophotometric analysis; method in brief: as §1
[5] = system: Radical scavenging activity; assay: Antioxidant activity assessed as DPPH free radical scavenging activity after 20 min by UV-Vis spectrophotometric analysis; design: concentration or dose not given beside the values
Method in brief: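 DPPH radical scavenging: samples were held at room temperature for 20 min in the dark, and absorbance was read at 517 nm. The control contained DMSO without compound, and methanol was used for baseline correction. Scavenging percentage was calculated from the absorbances.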

[6] = system: Radical scavenging activity; assay: Antioxidant activity assessed as DPPH free radical scavenging activity at 4 ug/mL after 20 min by UV-Vis spectrophotometric analysis; method in brief: as §1
[7] = system: Radical scavenging activity; assay: Antioxidant activity assessed as DPPH free radical scavenging activity at 2 ug/mL after 20 min by UV-Vis spectrophotometric analysis; method in brief: as §1
[8] = system: Radical scavenging activity; assay: Antioxidant activity assessed as DPPH free radical scavenging activity at 3 ug/mL after 20 min by UV-Vis spectrophotometric analysis; method in brief: as §1
[9] = system: Radical scavenging activity; assay: Antioxidant activity assessed as DPPH free radical scavenging activity at 1 ug/mL after 20 min by UV-Vis spectrophotometric analysis; method in brief: as §1
[10] = system: Radical scavenging activity; assay: Antioxidant activity assessed as DPPH free radical scavenging activity at 0.6 ug/mL after 20 min by UV-Vis spectrophotometric analysis; method in brief: as §1

`O=C(O)c1cc(O)c(O)c(O)c1` [GALLIC ACID] was tested, and the Activity [1] was 34.4%, the Activity [2] was 21.4% and the Activity [3] was 15.8%. It also gave an Activity [4] of 13.9%, an Activity [5] of 21.4% and an IC50 [5] of 1.28 µg/mL (≈ 7.52 µM). The Activity [6] was 89.9%, the Activity [7] was 73.6% and the Activity [8] was 88.9%. For the same compound, the Activity [9] was 41% and the Activity [10] was 28%.
